Screening data deposited in PubChem by several laboratories.
Sampled rows, rich in hits. Any-hit rate of the full collection: about 5.3%.
Cav32 inh: inhibitors of human Cav3.2 T-type calcium channel. B-score at 10 µM. Cav3.2-expressing cells, Fluo-4 calcium fluorescence FDSS; stronger effect = lower value. 100,000 compounds, 4% hits. O95180;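 active = single-dose well whose peak fluorescence ratio is a statistical outlier from its plate by either plate-standardised score or position-corrected B-score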
FAK blocker: FAK (human) kinase inhibition | Q05397 | biochemical FAK kinase activity assay | inhibition, %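 (tested at 7 µM)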 | 97,000 compounds, 0.84% hits | AID 727; in the data active = inhibition above about 19%;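 note: 0% = DMSO and 100% = reference compound high control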
PLK1 PBD inh: blocks phosphopeptide binding to human Plk1 polo box domain. P53350. Plk1 PBD phosphopeptide binding, fluorescence polarization. inhibition, %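 (tested at about 20 µM)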. 97,000 compounds, 0.13% hits. AID 693; in the data active = inhibition above about 34%, passing the limit was not always enough
HIV Rev-RRE inh: inhibitors of HIV-1 Rev-RRE RNA interaction; P05866; Rev peptide-RRE RNA binding, FRET; inhibition, % at 8 µM; 97,000 compounds, 0.79% hits;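 active = inhibition above the screen-wide mean plus 3 SD, cut at about 35% in these data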;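 note: 0% = median DMSO wells and 100% = median Neomycin B control wells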
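Test system: Cy5-tagged RRE RNA duplex with fluorescein-tagged Rev peptide; Probe or stimulus: labelled Rev peptide; Schedule: 5 min preincubation and 15 min binding, 25 °C; Signal: FRET fluorescence readout; Evaluation: % inhibition from 671/540 nm acceptor-to-donor ratio, scaled between controls; Control set: DMSO and neomycin B.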
EphB4 antag: EphB4-ephrin-B2 interaction antagonism. inhibition, % at 7 µM. 97,000 compounds, 0.15% hits. EphB4 LBD / TNYL-RAW-Alexa532 peptide, fluorescence polarization. P54760;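 active = inhibition above the screen-wide mean inhibition plus 3 SD, cut at about 15% in these data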;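 note: 0% = DMSO wells and 100% = excess unlabeled TNYL-RAW peptide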
PLK1 kinase inh: inhibitors of human PLK1 kinase; P53350; recombinant PLK1 kinase, TR-FRET peptide phosphorylation; inhibition, % at 10 µM; 97,000 compounds, 0.53% hits;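 active = inhibition of 50% or more in the single-concentration screen; inactive = inhibition below 50%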;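 note: 0% = DMSO max control and 100% = H-89 dihydrochloride min control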
* = called active by the depositor; · = not tested or not shown; [ ] = remark or other dose.

SMILES	Cav32 inh	FAK blocker	PLK1 PBD inh	HIV Rev-RRE inh	EphB4 antag	PLK1 kinase inh
COC(=O)C1=C[C@@H](C(=O)OC)[C@@H]2C3=C(C(=O)[C@]2(C)NC(=O)c2ccccc2)[C@H](C)n2c(=O)n(-c4ccccc4)c(=O)n2[C@@H]3C1	1.45	·	·	·	·	·
CS(=O)(=O)N1CCN(c2ccccc2NC(=O)CSc2ccc(Cl)cc2)CC1	-4.04*	1.3	-8.5	11.4	-5.2	-0.9
Cc1ccc(N/C(SCc2ccccc2C)=C(/C#N)C(=O)NCc2ccco2)cc1C	-5.32*	-4.8	6.7	-0.5	-3.0	-2.7
CSc1nnc(COc2ccc(C)cc2)n1N	0.146	36.7*	-3.6	-0.2	4.1	-17.2
COc1ccccc1N1CCN(CC(O)COc2ccc3c(c2)CCC3)CC1 (centres undefined)	-6.13*	-3.4	-12.1	7.6	-0.8	-17.6
COc1ccc(Nc2nc(Nc3ccc(OC)cc3)nc(SC3=NCCS3)n2)cc1	-5.88*	0.5	-11.1	-3.7	-0.9	-1.6
CCc1ccc(C(C)NC(=O)Cn2cnc3c(=O)n(C)c(=O)n(C)c32)cc1 (centres undefined)	0.615	-0.6	0.6	-3.6	-6.7	4.5
CCOC(=O)N1CCC(NC(=O)C2CCN(C(=O)N3CCOc4ccccc43)CC2)CC1	1.32	-1.4	17.8	-3.1	4.7	54.5*
O=C1CC(N2CCOCC2)C(=O)N1CCc1ccccc1 (centres undefined)	-0.287	-1.2	17.0	12.4	-2.7	-6.8
CCSc1nc2ccc(OC)cc2cc1C#N	0.083	-3.2	-22.3	5.2	6.8	-15.2
COc1ccc([N+](=O)[O-])cc1NC(=S)NC(NC(=O)C(c1ccccc1)c1ccccc1)C(Cl)(Cl)Cl (centres undefined)	0.0396	0.8	27.0	9.5	-11.0	-8.1
N#Cc1c(-c2ccccc2)c(-c2ccccc2)n(Cc2ccco2)c1NC(=O)c1cccs1	-8.9*	-1.0	-19.5	6.8	1.2	-8.8
CCn1c(=O)c2c3c(sc2n(C)c1=O)CCC3	1.29	-1.2	17.3	4.1	-6.5	0.5
CC(=O)c1ccc(-c2cc([C@H]3[C@H]4C=CC[C@@H](C)[C@@H]4C(=O)N3Cc3ccccc3)ccc2F)cc1	-2.36	·	·	·	·	·
COc1cccc(NC(=O)CSc2nc3ccccc3cc2Cc2ccccc2)c1	-4.01*	7.4	14.3	16.0	7.9	-5.6
CCOc1ccccc1C(=O)N1CCN(C(c2ccccc2)c2ccccc2)CC1	-4.71*	-0.6	-25.6	1.6	-3.4	-7.2
CC(C(=O)Nc1ccccc1Sc1ccccc1)N(c1ccccc1)S(C)(=O)=O (centres undefined)	·	0.9	-2.3	11.1	-0.2	-12.1
O=C(Nc1ccc2ccccc2c1)[C@@H]1C[C@H]1[C@@H](NP(=O)(c1ccccc1)c1ccccc1)c1ccccc1	-1.72	·	·	·	·	·
COC(=O)c1sc(S(=O)(=O)Nc2ccc3cn[nH]c3c2)c(C(=O)OC)c1C	-0.607	1.3	-5.3	1.9	-0.6	-8.3
CC1(C)Cc2c(C#N)c(N3CCCC3)nc(-c3ccco3)c2CO1	-1.73	-5.0	-21.1	11.1	0.2	51.0*
O=C(COc1ccccc1)NCCSCc1ccco1	0.627	-1.0	28.9	1.1	-0.3	-13.0
CCOC(=O)c1c(NC(=S)Nc2ccccc2)sc2c1CCN(CCc1ccccc1)C2	·	-5.4	-68.8	124.0*[fluorescence artefact?]	-2.4	-15.6
Cc1nc2c(-c3ccc(F)cc3)c(C)nn2c(C)c1CCC(=O)N1CCC(Cc2ccccc2)CC1	-6.24*	0.7	-8.0	1.3	3.1	-1.1
O=C(/C=C/c1ccc2c(c1)OCO2)NCCSCc1ccc(Cl)cc1Cl	-6.32*	0.0	-15.1	11.2	-2.0	-9.1
Cc1ccccc1C(C(=O)NCc1ccco1)N(CC1CCCO1)C(=O)Cn1nnc2ccccc21 (centres undefined)	-3.78*	-8.8	-12.4	2.1	2.2	-13.4
SMILES	Cav32 inh	FAK blocker	PLK1 PBD inh	HIV Rev-RRE inh	EphB4 antag	PLK1 kinase inh
CCOCCCn1c(=N)c(C(=O)NCCN2CCOCC2)cc2c(=O)n3cccc(C)c3nc21	·	0.2	-29.0	9.9	-5.8	-7.6
CCCNc1nc(C)cc(-c2cc(C(=O)NC3CCCC3)on2)n1	-0.216	·	·	·	·	·
O=C(CCN1CCc2ccccc2C1)Nc1ccccc1	0.445	0.1	12.2	5.8	-0.7	-5.7
Cc1nc(NCCCO)c(C#N)c2c1COC(C)(C)C2	-0.539	-7.3	35.7	-1.0	0.2	-1.9
O=C(O)CCCC(=O)Nc1nc(-c2ccccc2)cs1	0.901	-6.4	-14.1	6.3	2.8	-4.0
COc1ccc(-c2cc(CNC(=O)CN(C)Cc3ccccc3)on2)cc1	·	2.5	3.1	9.1	0.8	-6.9
CCOC(=O)N1CCN(c2ccc(F)cc2[N+](=O)[O-])CC1	1.34	·	·	·	·	·
Cc1ccccc1-c1nc(CS(=O)(=O)CC(=O)NCc2ccccc2)c(C)o1	-4.22*	-1.8	-15.5	13.2	2.1	4.3
O=C(c1cccs1)N(Cc1nc2sc3c(c2c(=O)[nH]1)CCCC3)C1CCCC1	-1.86	2.4	-8.3	7.3	-4.7	-2.1
Cc1ccc(NS(=O)(=O)c2cc(C(=O)NCCSC3CCCCC3)ccc2C)cc1	-4.46*	-0.3	-28.7	6.9	6.4	-10.8
CCN(N=O)[C@@H](Cc1ccccc1)CN(N=O)[C@@H](Cc1ccccc1)CN(C)N=O	-0.878	·	·	·	·	·
CCc1nc(N2CCCC2)c(C#N)c2c1CCCC2	-1.28	-1.5	6.0	20.4	0.8	-6.3
Cc1cc(-c2nnc(-c3cc4ccccc4oc3=O)o2)c(C)n1-c1ccccc1	0.204	·	·	·	·	·
OC(COc1c(Cl)cc(Cl)cc1Cl)CN1CCCCC1 (centres undefined)	-2.9*	-2.2	-0.6	-0.3	4.2	54.2*
COc1ccc(CNC(=O)c2ccc(Br)o2)cc1	-0.0526	·	·	·	·	·
O=C(CSc1ncn[nH]1)Nc1nnc(-c2ccccc2)s1	0.467	-4.0	9.3	2.8	0.2	62.6*
Cc1ccc(C(C)C)c(OCC(=O)N2CCOCC2)c1	-0.105	·	·	·	·	·
Cc1cc(C)c2c(-n3cccc3)c(C(=O)NNS(=O)(=O)c3ccc(Br)cc3)sc2n1	-4.69*	-12.7	-0.9	5.7	4.5	-9.0
O=C(NNS(=O)(=O)c1ccc([N+](=O)[O-])cc1)c1cnn(-c2ccccc2)c1-n1cccc1	-0.369	-1.1	2.9	-0.7	-7.3	-13.1
Cc1ccc(C(C)NC(=O)c2c(C)noc2C)cc1C (centres undefined)	-3.78*	9.3	17.1	4.9	8.1	-5.0
Cc1nc2c(-c3ccc(F)cc3)c(C)nn2c(C)c1CCC(=O)N1CCN(c2ccccc2)CC1	-0.522	-2.0	11.2	-1.4	-6.1	-6.5
CCCCC(=O)Nc1ccc(C(=O)NNC(=O)c2ccccc2Br)cc1	0.091	-7.8	23.1	2.4	6.9	-5.9
